This is a sample that favours compounds with a hit; in the whole collection about 0.78% have one here.
MMP-13 inhibitor: blocks human MMP13 activity | MMP-13 fTHP FRET cleavage, Mca fluorescence | 65,000 compounds, 0.07% hits | P45452 | inhibition, % at 4 µM;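 active means inhibition above the mean of compound-free control plate wells plus 3 SD, cut at about 14% in these data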
mHtt clearance: mutant huntingtin protein clearance; HeLa Exon1htt(103Q)mCFP, aggregate imaging; zero = plate's median compound well; inhibition, % at 1.5 µM; 47,000 compounds, 0.42% hits;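 active means inhibition of aggregate fluorescence above about 70%, also judged a hit by eye on the cell image, limit read from the data, passing the limit was not always enough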;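 further: cells exposed to compound for three days before fixation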
S1P1 ag-PAM: agonists and agonism potentiators of human S1P1 receptor | P21453 | S1P1 CRE-bla cells, forskolin, beta-lactamase FRET, potentiator mode; S1P1 agonist co-added at EC20, 2 nM; 100% = saturating reference agonist, 0% = basal | activation, % at 9.5 µM | 56,000 compounds, 0.57% hits;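 active means activation above a cutoff set at the mean activation of all tested compounds plus 3 SD, cut at about 54% in these data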;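 further: forskolin at 4 µM as EC80 and the EC20 agonist is SEW2871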
Target sequence (P21453 whole entry, looked up): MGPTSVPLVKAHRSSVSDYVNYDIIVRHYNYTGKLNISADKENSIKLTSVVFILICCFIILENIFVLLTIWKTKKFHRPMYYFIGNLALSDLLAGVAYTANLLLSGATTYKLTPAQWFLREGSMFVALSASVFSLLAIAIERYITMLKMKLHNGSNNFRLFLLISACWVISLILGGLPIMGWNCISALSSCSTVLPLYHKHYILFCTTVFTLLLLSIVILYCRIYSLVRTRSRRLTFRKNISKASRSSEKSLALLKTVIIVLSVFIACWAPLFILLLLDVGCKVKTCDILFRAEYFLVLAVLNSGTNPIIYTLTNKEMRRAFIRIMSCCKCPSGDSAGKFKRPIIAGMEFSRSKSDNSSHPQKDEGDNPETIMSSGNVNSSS
S1P3 agonist: agonists of human S1P3 receptor | S1P3 NFAT-BLA reporter cells, agonism, FRET ratio; relative to 1 µM S1P, basal subtracted | Q99500 | AID 373 | 60,000 compounds, 0.1% hits | activation, % at 4.5 µM;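 active means activation above the screen-wide mean plus 3 SD, cut at about 4.5% in these data, passing the limit was not always enough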
Target sequence (Q99500 whole entry, looked up): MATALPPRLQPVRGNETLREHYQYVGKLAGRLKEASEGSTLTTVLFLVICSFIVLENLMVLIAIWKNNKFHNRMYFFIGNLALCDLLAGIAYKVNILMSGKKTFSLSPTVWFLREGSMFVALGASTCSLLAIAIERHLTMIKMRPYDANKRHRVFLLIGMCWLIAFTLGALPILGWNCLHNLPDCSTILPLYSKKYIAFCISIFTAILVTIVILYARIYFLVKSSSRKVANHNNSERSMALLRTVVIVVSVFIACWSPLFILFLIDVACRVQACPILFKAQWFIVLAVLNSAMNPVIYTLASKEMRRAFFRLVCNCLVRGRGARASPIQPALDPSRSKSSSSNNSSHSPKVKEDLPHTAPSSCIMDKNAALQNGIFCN
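material = human S1P3 NFAT-BLA reporter CHO cells | schedule = 4 h compound at 37 °C, 2 h substrate at RT | measured by = fluorescent BLA substrate, ex 405 nm, em 460/535 nm ratio | controls = 1 µM S1P reference | replication = primary once, confirmation triplicate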
Large screens that a line does not name were inactive.

O=C1CCc2nc3sc4c(c3c(=O)n2N1)CCCC4	mHtt clearance 84
Cc1cc(N2CCN(C/C=C/c3ccccc3)CC2)n2ncnc2n1	none (no result: mHtt clearance)
FC(F)(F)c1ccc(N2CCN(c3cc(-c4ccccc4)nc4ncnn34)CC2)nc1	S1P1 ag-PAM 108
Cc1cc(/C=c2/sc3nc4ccccc4n3c2=O)c(C)n1-c1ccccn1	S1P1 ag-PAM 101 (no result: mHtt clearance)
O=C(NC1CCCC1)C1C2C=CC(C2)C1C(=O)N1CCOCC1 (stereo not drawn)	mHtt clearance 78
Cc1ccc(-c2csc3ncnc(Sc4nnc(CN5CCCCCC5=O)o4)c23)cc1	S1P1 ag-PAM 93 (no result: mHtt clearance)
CCOc1ccc(Cl)cc1S(=O)(=O)n1nnc2ccccc21	none (no result: mHtt clearance)
CCOC(=O)C1=C(N)OC2=C(C(=O)CC(C)(C)C2)C1c1ccco1 (stereo not drawn)	mHtt clearance inconclusive
CN1C(=O)/C(=C2/C=Cc3ccccc3N2CCCS(=O)(=O)O)SC1=S	MMP-13 inhibitor 18 (no result: mHtt clearance)
COc1ccc(C2C(C(C)=O)=C(C)N=c3s/c(=C\c4cc(C)n(C)c4C)c(=O)n32)c(OC)c1 (stereo not drawn)	MMP-13 inhibitor 18
COCCN(C(=O)c1ccccc1)c1nnc(-c2cccnc2)s1	S1P1 ag-PAM 62 (no result: mHtt clearance)
COc1ccc(OC)c(NC(=O)Cn2cc(C#N)c3ccccc32)c1	none
CCOC(=O)c1cccc(NC(=O)Cn2cnc3c2c(=O)n(C)c(=O)n3C)c1	none
CC(c1ccccc1)N1C(=O)c2ccccc2C1O (stereo not drawn)	none (no result: MMP-13 inhibitor, S1P1 ag-PAM, S1P3 agonist)
COc1ccccc1C(=O)Nc1ccc2oc(-c3ccc(F)cc3)nc2c1	none (no result: S1P1 ag-PAM)
CS(=O)(=O)n1nc(OC(=O)c2cccc3ccccc23)cc1N	S1P1 ag-PAM 65
Fc1ccc(/C=C2\CCCC3=C2Nc2ncnn2C3c2ccc(F)cc2)cc1 (stereo not drawn)	none (no result: MMP-13 inhibitor, S1P1 ag-PAM, S1P3 agonist)
N#Cc1c(SCC(N)=O)nc2c(c1-c1ccc(OCc3ccccc3)cc1)CCCC2	none (no result: MMP-13 inhibitor, S1P1 ag-PAM, S1P3 agonist)
CCN(CC)c1ccc(/C=C(/C#N)c2nc3ccccc3[nH]2)c(OC(C)C)c1	none (no result: MMP-13 inhibitor, S1P1 ag-PAM, S1P3 agonist)
Cc1cc(/C=N/n2cnnc2)c(C)n1-c1ccc(OCc2ccc(F)cc2)cc1	S1P1 ag-PAM 142 (no result: mHtt clearance)
CCOC(=O)c1cccc2c1-c1ccccc1/C2=N/O	S1P1 ag-PAM 62
CC(NC(=O)Nc1nnc(C(F)(F)F)s1)(C(F)(F)F)C(F)(F)F	S1P1 ag-PAM 80
O=C(Nc1ccc(S(=O)(=O)N2CCN(Cc3ccccc3)CC2)cc1)c1cnccn1	none
O=S1(=O)C=C(Sc2nc3ccccc3s2)c2ccccc21	S1P1 ag-PAM 114 (no result: mHtt clearance)
CC(C)Oc1ccc(C(=O)N/N=C/c2ccc(-c3ccc(S(=O)(=O)Nc4ncccn4)cc3)o2)cc1	none (no result: MMP-13 inhibitor, S1P1 ag-PAM, S1P3 agonist)
Cc1cc(C)nc(-n2nc(C)c(Sc3ccc(F)cc3)c2N)n1	S1P3 agonist 60
COc1ccc(S(=O)(=O)n2nc(OC(=O)c3ccccc3Br)cc2N)cc1	none (no result: mHtt clearance)
N#Cc1nc(-c2ccc(OCc3ccc(Cl)cc3)cc2)oc1NCc1cccnc1	none (no result: mHtt clearance)
Cc1ccc(-c2csc3ncnc(SCC(=O)c4ccc5c(c4)OCCO5)c23)cc1	none (no result: MMP-13 inhibitor, S1P1 ag-PAM, S1P3 agonist)
O=c1c2c3c(sc2n2cnnc2n1C1CCCCC1)CCC3	MMP-13 inhibitor 20 (no result: mHtt clearance)
CCN1C=C(Cc2cccs2)C2=C(C1)C(c1cccs1)C(C#N)=C(N)O2 (stereo not drawn)	none
COc1cc(SC)ccc1C(=O)Nc1ccon1	mHtt clearance 73 (no result: S1P1 ag-PAM)
O=C(CCn1c(=O)oc2ccccc21)N(Cc1ccccc1)c1ccccn1	mHtt clearance 73
CCOC(=O)CSc1nc(C)cc(=O)[nH]1	mHtt clearance 71
CC(=O)Nc1cc(OC(C)=O)c2nonc2c1OC(C)=O	S1P1 ag-PAM 98 (no result: mHtt clearance)
O=C(NC1CC1)c1nc2c(nnn2Cc2ccccc2Cl)c(=O)[nH]1	none (no result: MMP-13 inhibitor, S1P1 ag-PAM, S1P3 agonist)
CC(Sc1ccsc1[N+](=O)[O-])C(=O)NCCc1ccc(Cl)cc1 (stereo not drawn)	none (no result: MMP-13 inhibitor, S1P1 ag-PAM, S1P3 agonist)
CC(NC(=O)CC1Nc2ccccc2NC1=O)c1ccccc1 (stereo not drawn)	none (no result: mHtt clearance)
C=CCN1C(=O)/C(=C2/Sc3ccccc3N2CCCS(=O)(=O)O)SC1=S	MMP-13 inhibitor 16
CCOC(=O)C1CCCN(c2nc3ccccc3nc2C(C#N)C(=O)OCC)C1 (stereo not drawn)	MMP-13 inhibitor 14 (no result: mHtt clearance)
COc1ccc(CCNc2c(C)c(C)nc3ncnn23)cc1	S1P1 ag-PAM 134
Cc1ccc2nc(C(F)OC(F)(F)F)[nH]c2c1 (stereo not drawn)	mHtt clearance 73
Cc1ccc2nc(C(O)C(O)c3nc4ccc(C)cc4[nH]3)[nH]c2c1 (stereo not drawn)	none (no result: mHtt clearance, S1P1 ag-PAM, S1P3 agonist)
Cn1c(Cc2cccc3ccccc23)nnc1SCC(=O)N1CCN(c2ccccc2)CC1	none (no result: MMP-13 inhibitor, S1P1 ag-PAM, S1P3 agonist)
COCCCNC(=O)CC(NS(=O)(=O)c1ccc(Cl)cc1)c1ccc(OC)cc1 (stereo not drawn)	none (no result: MMP-13 inhibitor, S1P1 ag-PAM, S1P3 agonist)
CN1CCN(C(=O)CSc2nc(-c3cccs3)cc(-c3cccs3)c2C#N)CC1	S1P1 ag-PAM 67 (no result: mHtt clearance)
Fc1ccccc1COc1ccc(/C=N/n2cnnc2)cc1	S1P1 ag-PAM 88
COC(=O)c1cccc(NC(=O)Cn2cnc3c2c(=O)n(C)c(=O)n3C)c1	MMP-13 inhibitor 15 (no result: mHtt clearance)
CCCC(=O)Nc1ccc(-c2nc3cc(C)ccc3o2)cc1	S1P1 ag-PAM 70 (no result: mHtt clearance)
CCOc1ccc(S(=O)(=O)n2cnc3cc(C)c(C)cc32)cc1	none
COc1ccc(-c2nnc(SCC(=O)OC3CCCCC3)o2)cc1OC	mHtt clearance 72
CCCC(=O)Nc1ccc(-c2nc3cc(C)c(C)cc3o2)c(O)c1	none
COc1ccc(OC)c(NC(=O)Cn2cc(C(=O)c3ccco3)c3ccccc32)c1	mHtt clearance 76
C=CCN1C(=O)/C(=C2/Sc3ccccc3N2C)SC1=Nc1c(C)n[nH]c1C	none (no result: mHtt clearance)
CCN1C(=O)/C(=C2\C=Cc3ccccc3N2CC)OC1=S	none
COc1ccc(-c2nnc(SCC(=O)N3CCCCC3)o2)cc1OC	none (no result: mHtt clearance)
O=C(NC1CCCCC1)c1nc2c(nnn2Cc2ccccc2Cl)c(=O)[nH]1	mHtt clearance 74
CCOC(=O)C1=C(N)OC2=C(C(=O)CCC2)C1c1ccccc1OCC (stereo not drawn)	S1P3 agonist 19 (no result: mHtt clearance)
O=C(Nc1nccs1)c1ccc(S(=O)(=O)NCC2CCCCC2)cc1	S1P1 ag-PAM 53
COc1ccc(N(CC(=O)O)S(=O)(=O)c2cccnc2)cc1	mHtt clearance 71
COc1ccccc1N1CCN(C(=O)CSc2nc(C)c(Cc3ccccc3)c(=O)[nH]2)CC1	mHtt clearance 80
COC(=O)c1cccc(S(=O)(=O)N2CCC(C)CC2)c1	mHtt clearance 71 (no result: S1P1 ag-PAM)
CCCn1c(SCC(=O)Nc2ccc3c(c2)OCCO3)nnc1-c1ccco1	none (no result: mHtt clearance)
CC(C)C(=O)N1CCN(c2ccc(NC(=O)c3cccs3)cc2)CC1	mHtt clearance 79 (no result: MMP-13 inhibitor, S1P1 ag-PAM, S1P3 agonist)
Cc1nn(Cc2ccc(Cl)c(Cl)c2)c(C)c1NC(=O)c1cc(-c2ccco2)on1	S1P1 ag-PAM 96 (no result: mHtt clearance)
COc1ccccc1N1CCN(C(=O)CSc2nc(-c3ccccc3)cc(=O)[nH]2)CC1	none (no result: mHtt clearance)
CCc1c(C)nc2ncnn2c1NCCc1ccc(OC)c(OC)c1	none (no result: mHtt clearance)
COc1ccc(C2=CSC3=C(C(=O)c4cccc(S(=O)(=O)N(C)C)c4)CCN23)cc1	none (no result: MMP-13 inhibitor, S1P1 ag-PAM, S1P3 agonist)
CCCCCC(=O)Nc1ccc2oc(-c3cccnc3)nc2c1	mHtt clearance 71
O=C(NCc1ccc(F)cc1)c1cnn2ccccc12	mHtt clearance 75 (no result: MMP-13 inhibitor, S1P1 ag-PAM, S1P3 agonist)
